# Ecoli rRNA inh – selective bacterial rRNA inhibition in E. coli. AID 720706. E. coli WT GFP vs humanized-ribosome RFP mutants, fluorescence, 24 h; hits give low values; DMSO median 0, no signal -100. GFP signal change (wild-type ribosome), % (concentration not given with the values). hit rate 1.6% among 350,000;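 active means significant combined selectivity score with lowered wild-type GFP, culture density cut under 30%, mutant RFP and density less affected; inactive means any of these conditions unmet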
# Cneo AK release – Cryptococcus neoformans lysis via adenylate kinase release. lysis activity, % at 15 µM. hit rate 0.2% among 360,000. C. neoformans lysis, adenylate kinase release luminescence, 4 h; normalised: neutral wells 0, clomiphene wells 100. AID 651654;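 active means mean lysis activity across replicates of at least 80%, whatever share of replicates individually reach that level; inactive means mean lysis activity below 80%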
#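 Assay system: log-phase C. neoformans yeast / Quantity: yeast cell density of 5 × 10^6 cells/mL / Medium: fresh YPD growth medium / Compound: single dose / Timing: static 4 h at 37 °C with compound, 1 h detection / Measured by: adenylate kinase release luminescence / Read-out: lysis from increased AK signal / Benchmarks: Clomiphene as positive lysis control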
# E-selectin induc – induces E-selectin expression in human endothelial cells. activation, % at 7.58 µM. P16581. hit rate 0.37% among 260,000. HUVEC E-selectin immunofluorescence imaging; normalized: neutral wells 0, TNF-alpha wells 100;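 active means mean E-selectin-positive cell signal at least 10% of the positive control, reached in at least 60% of replicates, without over 20% cell loss; inconclusive means no rule given, readout overlaps actives, possibly toxicity-flagged; inactive means the rest, including those meeting only one limit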
# Target sequence (P16581 whole entry, looked up): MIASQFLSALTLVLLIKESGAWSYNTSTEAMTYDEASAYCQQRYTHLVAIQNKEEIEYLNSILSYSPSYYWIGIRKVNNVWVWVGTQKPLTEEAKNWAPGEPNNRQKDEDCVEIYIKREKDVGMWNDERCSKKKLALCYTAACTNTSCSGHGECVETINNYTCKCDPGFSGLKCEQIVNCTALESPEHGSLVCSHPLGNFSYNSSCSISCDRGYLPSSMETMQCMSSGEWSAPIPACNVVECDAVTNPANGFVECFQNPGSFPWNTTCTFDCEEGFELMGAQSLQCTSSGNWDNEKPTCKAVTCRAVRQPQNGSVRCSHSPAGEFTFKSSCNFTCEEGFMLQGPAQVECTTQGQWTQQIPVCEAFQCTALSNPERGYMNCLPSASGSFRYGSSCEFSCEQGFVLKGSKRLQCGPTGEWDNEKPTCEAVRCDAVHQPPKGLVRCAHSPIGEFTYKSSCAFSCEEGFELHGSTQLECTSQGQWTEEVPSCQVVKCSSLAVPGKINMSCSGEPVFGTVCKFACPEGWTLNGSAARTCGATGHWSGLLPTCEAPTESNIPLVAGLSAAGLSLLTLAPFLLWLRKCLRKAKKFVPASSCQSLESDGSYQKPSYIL
#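 System: HUVEC / Compound: single concentration / Signal: immunofluorescence imaging / Read-out: percent E-selectin-positive cells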
# DENV2 CPE – inhibitors of DENV2 cytopathic effect; AID 651640; CPE inhibition, % at 9.99 µM; hit rate 1.7% among 350,000; DENV2-infected cells, cytopathic effect rescue, plate reader; in the data active means CPE inhibition above about 20%, passing the limit was not always enough; inconclusive means no clear call, values can overlap the other calls; tested in BHK-21 cells;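 further: 0% = median of neutral control wells and 100% = median of positive control wells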
# miR-122 sensor – inhibitors of miR-122 in Huh7 cells; activation (reporter increase), % at 12.5 µM; Huh7 miR-122 Renilla luciferase sensor, 48 h; neutral wells = 0, positive control = 100; hit rate 0.3% among 340,000;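 active means mean replicate activation score at least 90 and every replicate individually at or above 90; inconclusive means only one of the two criteria met; inactive means neither criterion met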;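 further: higher luciferase means less miR-122 activity so hits act as miR-122 inhibitors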
# Active calls of the source: *; ? = inconclusive; · = no result given; [ ] = another dose, or the depositor's remark. Sampled rows, rich in hits. Any-hit rate of the full collection: about 3.1%.
SMILES,Ecoli rRNA inh,Cneo AK release,E-selectin induc,DENV2 CPE,miR-122 sensor
COc1ccc(COCC23N=C4SCc5ccccc5CN4[C@H](c4ccccc4O2)[C@H]3COC(=O)c2ccccc2)cc1,·,2.4,·,31.6*,·
C[C@H](CO)N1C[C@H](C)[C@H](CN(C)Cc2ccc(Oc3ccccc3)cc2)Oc2ccc(NC(=O)C3CCCCC3)cc2C1=O,3.1,·,-0.4,·,-1.6[16.7 µM]
CC(C)NC(=O)Nc1ccc2c(c1)C(=O)N([C@@H](C)CO)C[C@@H](C)[C@H](CN(C)C(=O)CCC(F)(F)F)OCCCC[C@H](C)O2,0.8,0.8,0.8,8.5,2.9[16.7 µM]
CCCNC(=O)NC[C@@H]1[C@H](c2ccc(C3=CCCC3)cc2)[C@H](CO)N1C(=O)CC,-5.8,6.6,0.0,-8.0,35.7[16.7 µM]
COc1ccc(Cn2cc(CN3CC(N4CCN(Cc5ccccc5F)CC4)CS3(=O)=O)nn2)cc1 (centres undefined),-1.1,·,8.6,1.2,·
COCC(=O)Nc1ccc2c(c1)C(=O)N(C)C[C@@H](OC)[C@H](C)CN(Cc1cncnc1)[C@@H](C)CO2,-0.9,1.0,6.2,20.9*,-1.3[16.7 µM]
COc1ccc(-c2cc(C(=O)O)[nH]n2)cc1OC,7.6,4.2,-1.5,·,-2.4
C[C@H](CO)N1C[C@H](C)[C@H](CN(C)Cc2ccccn2)Oc2ncc(-c3ccccc3)cc2C1=O,-1.1,2.1,0.8,-5.7,8.0[16.7 µM]
O=C(C[C@@H]1C=C[C@@H](NC(=O)C2CCC2)[C@H](CO)O1)NC1CCC1,0.4,95.8*,0.3,0.9,3.3[16.7 µM]
O=C(C[C@@H]1C=C[C@H](NC(=O)C2CCC2)[C@H](CO)O1)NC1CCCCC1,2.1,-2.5,-0.2,1.0,·
COc1ccc(NC(=O)N(C)C[C@H]2Oc3c(NS(=O)(=O)c4ccccc4)cccc3C(=O)N([C@@H](C)CO)C[C@@H]2C)cc1,0.6,·,1.0,·,2.0[16.7 µM]
O=C(c1ccc(F)cc1)N1CCC(C(=O)N2CCCc3ccccc32)CC1,3.2,-0.4,-0.1,31.1*,-3.5
CCOC(=O)Cc1nn(Cc2ccccc2)c(=O)c2ccccc12,-25.9*,·,-0.1,3.6,·
C[C@@H]1CN([C@H](C)CO)C(=O)Cc2cc(NS(=O)(=O)c3ccc(F)cc3)ccc2O[C@@H]1CN(C)S(C)(=O)=O,4.1,-0.4,0.0,30.8*,4.6[16.7 µM]
C[C@H](CO)N1C[C@H](C)[C@@H](CN(C)C(=O)CCC(F)(F)F)OCCCC[C@H](C)Oc2ccc(NC(=O)NC3CCCCC3)cc2C1=O,-3.0,0.0,-0.2,-4.9,8.6[16.7 µM]
COCC#Cc1ccc2c(c1)O[C@@H](CN(C)Cc1ccccc1)[C@H](C)CN([C@H](C)CO)S2(=O)=O,-35.1,-0.3,0.1,23.4*,-1.2[16.7 µM]
C[C@H]1CN([C@@H](C)CO)C(=O)c2cc(NC(=O)c3ccncc3)ccc2O[C@@H]1CN(C)C(=O)Nc1cccc2ccccc12,-1.6,11.5,9.3,-7.2,0.6[16.7 µM]
Cc1ccc(NC(=S)Nc2ccc(OC(F)F)c(Cl)c2)cc1Cl,-59.8,-2.1,0.1,-3.6,-6.3
O=C(CN1CCCc2ccccc21)N/N=C/c1ccc(O)cc1O,-14.6*,-0.4,·,-3.8,4.0
CC(=O)Nc1ccc(NS(=O)(=O)c2cccc3ccccc23)cc1,·,-3.1,·,·,73.4
O=C(N[C@H]1CC[C@@H](CCn2cc(-c3ccccn3)nn2)O[C@H]1CO)c1cccnc1,-0.6,38.8,1.3,-3.2,·
COc1ccc2c3c(n(C)c2c1)[C@H](CO)NCC31CN(Cc2cc(-c3ccccc3)on2)C1,-8.2,·,0.0,-2.4,·
CCc1nc2oc3ccccc3c(=O)c2c(=O)n1-c1ccc(C)cc1,-41.9,-0.6,-3.3,-2.0,12.8
O=C(OCc1ccccc1Cl)c1ccccc1C(=O)c1ccccc1,·,-3.6,·,·,136.9*
COc1cccc(-c2ccc3c(c2)[C@@H]2[C@@H](CCN2S(=O)(=O)c2cn(C)cn2)[C@@H](CO)N3)c1,-2.8,-8.7,0.4,35.1*,43.4[16.7 µM]
SMILES,Ecoli rRNA inh,Cneo AK release,E-selectin induc,DENV2 CPE,miR-122 sensor
Cc1noc(C)c1NC(=O)Nc1ccc2c(c1)C(=O)N([C@@H](C)CO)C[C@@H](C)[C@@H](CN(C)Cc1ccccc1)OCCCC[C@@H](C)O2,1.9,25.7,-0.2,88.8*,14.0[16.7 µM]
CCC(=O)N1C[C@H](C)[C@@H](OC)CN(C)C(=O)c2ccc(NC(=O)C3CCOCC3)cc2OC[C@@H]1C,0.5,·,-0.1,-4.2,·
O=S(=O)(Nc1ccc2cn[nH]c2c1)c1cc(Br)ccc1Br,-52.9,10.7,1.1,-7.2,179.8*
O=C(C[C@H]1C=C[C@H](NC(=O)Cc2ccccn2)[C@@H](CO)O1)NCCc1ccncc1,-1.6,15.5,0.4,23.2*,·
C[C@H](CO)N1C[C@H](C)[C@H](CN(C)S(=O)(=O)c2cccs2)Oc2c(NC(=O)c3ccncc3)cccc2C1=O,0.2,60.0,-8.0,2.4,21.1[16.7 µM]
O=C(O)c1csc(N/N=C/c2ccc(Br)cc2)n1,-28.4*,·,6.2,6.0,4.5
CCc1c(C2CC2)ncn1Cc1cccc(-c2ccccc2)c1,-54.0,·,0.0,20.4*,·
C/C(=N\Nc1nc2ccccc2[nH]1)c1ccc2c(c1)OCCO2,-48.3*,·,·,-4.2,·
CCCNC(=O)Nc1ccc2c(c1)OC[C@H](C)N(C(=O)CC)C[C@@H](C)[C@@H](OC)CN(C)C2=O,1.9,40.7,0.0,4.2,-18.8[16.7 µM]
CC(C)Cn1c(=S)[nH]c2cc(C(=O)NCc3ccccc3F)ccc2c1=O,11.2,-1.6,0.3,62.1*,-2.0
Cc1ccc(Cn2nnc3c(=O)n(CC(=O)N4CCN(c5ccccc5)CC4)cnc32)cc1,-25.0*,-0.1,·,-0.8,·
Cc1[nH]c2ccccc2c1CN1CCC(Cc2ccccc2)CC1,-42.3*,1.0,1.1,-20.0,-1.9
Cc1sc2ncnc(Sc3ccccc3C(=O)O)c2c1C,-24.2*,·,0.0,11.6,·
O=C(C[C@@H]1CC[C@@H]2[C@H](COC[C@@H](O)CN2C(=O)c2cccnc2)O1)NCc1ccc(-c2ccccc2)cc1,-4.4,1.3,?,-6.0,6.2[16.7 µM]
O=C(C[C@@H]1C=C[C@@H](NC(=O)c2ccncc2)[C@@H](CO)O1)NCc1ccncn1,·,·,-0.5,-5.4,·
O=C(N/N=C/c1ccc(O)cc1O)NC12CC3CC(CC(C3)C1)C2,3.6,1.8,0.0,50.5*,-8.4
O=S(=O)(Nc1ccccc1Cl)c1ccc(-c2ccccn2)s1,-36.6*,-2.6,0.0,-3.3,-1.1
